The test system of series [1] is whole saliva supernatant proteases. Briefly: Proteolysis of purified statherin in pooled whole saliva supernatant. The series is classed as in vitro ADME, human. The conditions noted are these: WSS boiled to abolish protease activities; statherin 400 µg/ml; 37°C; RP-HPLC. In short, it runs like this: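 Supernatant from pooled stimulated whole saliva (14,000 × g, 20 min, 4°C), boiled to abolish protease activity. Parotid-derived purified statherin added to 400 µg/ml final. Incubated at 37°C and sampled at 0, 1, 3, 5 and 7 h. Aliquots boiled 10 min, diluted in 0.1% TFA, and analysed by analytical C-18 RP-HPLC (0–55% of 80% acetonitrile/0.1% TFA over 74 min). Intact statherin peak area integrated.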

The test system of another series is whole saliva proteases. As to the kind of experiment: Proteolysis of purified statherin in pooled whole saliva. The series is classed as in vitro ADME, human. The conditions noted are these: WS boiled to abolish protease activities; statherin 400 µg/ml; 37°C; RP-HPLC. In a few lines: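 Pooled Parafilm-stimulated whole saliva from four healthy donors, boiled to abolish protease activity. Statherin, purified from parotid secretion by zinc precipitation and RP-HPLC, added to 400 µg/ml final. Incubated at 37°C and sampled at 0, 10, 30, 60 and 90 min. Aliquots boiled 10 min, diluted in 0.1% TFA, and run on analytical C-18 RP-HPLC (0–55% buffer B over 74 min). Intact statherin peak integrated.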

Consider “statherin (DSSEEKFLRRIGRFGYGYGPYQPVPEQPLYPQPYQPQYQQYTF; UniProt P02808 20-62, looked up)”, for which the “Stability of statherin in boiled WSS (control)” value in series [1] is given as “remained intact”. The “Stability of statherin in boiled WS (control)” value in the series with whole saliva proteases was “remained intact”.

The values above are taken from paper PMC2948583 (Journal of proteome research, 2010).
